A word on the MIC99: it is the lowest concentration that inhibits either 99% of growth or 99% of the strains tested, depending on the study.

27 compounds from ChEMBL document CHEMBL5620421, “2,6-Disubstituted 7-(naphthalen-2-ylmethyl)-7H-purines as a new class of potent antitubercular agents inhibiting DprE1” (Eur J Med Chem, 2023) can be followed below.

Common to all, as to type: functional
Experiment [1] deals with Mycobacterium tuberculosis. Nature of the experiment: Antitubercular activity against Mycobacterium tuberculosis CNCTC My 331/88 (H37Rv) assessed as inhibition of bacterial growth measured after 14 days of incubation by Sulas semisynthetic medium based assay. The settings on record: 336 h, time 14 day. The method in brief: (§1)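 Micromethod MIC in Sula's semisynthetic medium. MIC is the lowest concentration inhibiting >99% of the mycobacterial population. Isoniazid was the standard drug.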

Experiment [2] relates to Mycobacterium tuberculosis. Nature of the experiment: Antitubercular activity against Mycobacterium tuberculosis CNCTC My 331/88 (H37Rv) assessed as inhibition of bacterial growth measured after 21 days of incubation by Sulas semisynthetic medium based assay. The settings on record: 504 h, time 21 day. An outline of the steps:
as §1

The subject of experiment [3] is Mycobacterium avium. Nature of the experiment: Antitubercular activity against Mycobacterium avium CNCTC My 330/88 assessed as inhibition of bacterial growth measured after 14 days of incubation by Sulas semisynthetic medium based assay. The settings on record: CNCTC My 330/88, 336 h, time 14 day. The method in brief:
(§2)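 M. avium was tested by the micromethod in Sula's semisynthetic medium. Compounds in DMSO at 1000 to 0.5 μmol/L. Incubation at 37 °C, read at 14 and 21 days. MIC is the lowest concentration giving >99% growth inhibition.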

Experiment [4] concerns Mycobacterium avium. Kind of experiment: Antitubercular activity against Mycobacterium avium CNCTC My 330/88 assessed as inhibition of bacterial growth measured after 21 days of incubation by Sulas semisynthetic medium based assay. The following applies: CNCTC My 330/88, 504 h, time 21 day. An outline of the steps:
as §2

Experiment [5] concerns Mycobacterium kansasii. Kind of experiment: Antitubercular activity against Mycobacterium kansasii CNCTC My 235/80 assessed as inhibition of bacterial growth measured after 7 days of incubation by Sulas semisynthetic medium based assay. The settings on record: CNCTC My 235/80, 168 h, time 7 day. An outline of the steps: (§3)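 Micromethod in Sula's semisynthetic medium. MIC is the lowest concentration inhibiting >99% of the mycobacterial population. Isoniazid was the standard.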

Experiment [6] has as its system Mycobacterium kansasii. Kind of experiment: Antitubercular activity against Mycobacterium kansasii CNCTC My 235/80 assessed as inhibition of bacterial growth measured after 14 days of incubation by Sulas semisynthetic medium based assay. The settings on record: CNCTC My 235/80, 336 h, time 14 day. An outline of the steps: as §3
Experiment [7] deals with Mycobacterium kansasii. Nature of the experiment: Antitubercular activity against Mycobacterium kansasii CNCTC My 235/80 assessed as inhibition of bacterial growth measured after 21 days of incubation by Sulas semisynthetic medium based assay. The settings on record: CNCTC My 235/80, 504 h, time 21 day. An outline of the steps:
as §3

≈ marks a conversion by molar mass, not a printed value.

In the case of `COCCNc1nc2ncn(Cc3ccc4ccccc4c3)c2c(=O)[nH]1`, the MIC99 in experiment [1], in experiment [2], in experiment [3], in experiment [4], in experiment [5] and in experiment [6] was above 500 µM each time. Moreover, in experiment [7], the MIC99 is above 500 µM.

In the case of `Clc1ncnc2ncn(Cc3ccc4ccccc4c3)c12`, the MIC99 in experiment [1] was 125 µM (≈ 36.8 µg/mL); in experiment [2], 125 µM (≈ 36.8 µg/mL); in experiment [3], above 1000 µM; in experiment [4], above 1000 µM; in experiment [5], 1000 µM (≈ 295 µg/mL); in experiment [6], above 1000 µM. For the same compound, the MIC99 in experiment [7] was above 1000 µM.

Regarding `c1ccc2cc(Cn3cnc4nc(N5CCOCC5)nc(N5CCOCC5)c43)ccc2c1`, the MIC99 in experiment [1] is 125 µM (≈ 53.8 µg/mL); in experiment [2], 125 µM (≈ 53.8 µg/mL); in experiment [3] it was 250 µM (≈ 108 µg/mL); in experiment [4], 500 µM (≈ 215 µg/mL); in experiment [5], 125 µM (≈ 53.8 µg/mL); in experiment [6], 125 µM (≈ 53.8 µg/mL). Moreover, the MIC99 in experiment [7] came to 250 µM (≈ 108 µg/mL).

Regarding `O=c1[nH]c(N2CC3(COC3)C2)nc2ncn(Cc3ccc4ccccc4c3)c12`, the MIC99 in experiment [1], in experiment [2], in experiment [3], in experiment [4], in experiment [5] and in experiment [6] was above 500 µM in each case. Also, the MIC99 in experiment [7] is above 500 µM.

In the case of `CN(C)CCNc1nc(N2CCOCC2)nc2ncn(Cc3ccc4ccccc4c3)c12`, the MIC99 stood at 32 µM (≈ 13.8 µg/mL) in experiment [1]; 64 µM (≈ 27.6 µg/mL) in experiment [2]; 500 µM (≈ 216 µg/mL) in experiment [3]; 500 µM (≈ 216 µg/mL) in experiment [4]; 64 µM (≈ 27.6 µg/mL) in experiment [5]; 125 µM (≈ 53.9 µg/mL) in experiment [6]. The MIC99 in experiment [7] was 125 µM (≈ 53.9 µg/mL).

Turning to `COc1ccc(Cn2cnc3c(=O)[nH]c(N4CCOCC4)nc32)cc1`, the MIC99 in experiment [1], in experiment [2], in experiment [3], in experiment [4], in experiment [5] and in experiment [6] was above 500 µM in each case. Further, the MIC99 in experiment [7] is above 500 µM.

Take `S=c1[nH]c(=S)c2c(ncn2Cc2ccc3ccccc3c2)[nH]1`: the MIC99 in experiment [1], in experiment [2], in experiment [3], in experiment [4], in experiment [5] and in experiment [6] was above 500 µM throughout. Further, in experiment [7], the MIC99 is above 500 µM.

Take `O=c1[nH]c(N2CCOCC2)nc2c1ncn2Cc1ccc(Cl)cc1`: the MIC99 in experiment [1], in experiment [2], in experiment [3], in experiment [4], in experiment [5] and in experiment [6] was above 500 µM each time. Moreover, the MIC99 in experiment [7] was above 500 µM.

In the case of `CN1CCN(c2nc3ncn(Cc4ccc5ccccc5c4)c3c(=O)[nH]2)CC1`, the MIC99 in experiment [1] is 250 µM (≈ 93.6 µg/mL); in experiment [2] it was 500 µM (≈ 187 µg/mL); in experiment [3] it was above 500 µM; in experiment [4], above 500 µM; in experiment [5], 250 µM (≈ 93.6 µg/mL); in experiment [6], 500 µM (≈ 187 µg/mL). The MIC99 in experiment [7] turned out to be 500 µM (≈ 187 µg/mL).

In the case of `O=c1[nH]c(NC2CC2)nc2ncn(Cc3ccc4ccccc4c3)c12`, the MIC99 in experiment [1], in experiment [2], in experiment [3], in experiment [4], in experiment [5] and in experiment [6] was above 500 µM in each case. In experiment [7], the MIC99 is above 500 µM.

As for `O=c1[nH]c(NCCO)nc2ncn(Cc3ccc4ccccc4c3)c12`, the MIC99 in experiment [1], in experiment [2], in experiment [3], in experiment [4], in experiment [5] and in experiment [6] was above 500 µM each time. For the same compound, the MIC99 in experiment [7] is above 500 µM.

With `O=c1[nH]c(N2CCOCC2)nc2c1ncn2Cc1ccc2ccccc2c1`, the MIC99 in experiment [1], in experiment [2], in experiment [3], in experiment [4], in experiment [5] and in experiment [6] was above 250 µM in each case. Moreover, the MIC99 in experiment [7] was above 250 µM.

For `O=c1[nH]c(N2CCCC2)nc2ncn(Cc3ccc4ccccc4c3)c12`, the MIC99 is 8 µM (≈ 2.76 µg/mL) in experiment [1]; 16 µM (≈ 5.53 µg/mL) in experiment [2]; above 500 µM in experiment [3]; above 500 µM in experiment [4]; above 500 µM in experiment [5]; above 500 µM in experiment [6]. The MIC99 in experiment [7] is above 500 µM.

As for `S=c1[nH]cnc2ncn(Cc3ccc4ccccc4c3)c12`, the MIC99 in experiment [1], in experiment [2], in experiment [3], in experiment [4], in experiment [5] and in experiment [6] was above 500 µM in each case. In addition, the MIC99 in experiment [7] is above 500 µM.

For `COc1cccc(Cn2cnc3nc(N4CCOCC4)[nH]c(=O)c32)c1`, the MIC99 is 500 µM (≈ 171 µg/mL) in experiment [1]; above 500 µM in experiment [2]; above 500 µM in experiment [4]; above 500 µM in experiment [5]; above 500 µM in experiment [6]; above 500 µM in experiment [7].

On to `CN(C)c1nc2ncn(Cc3ccc4ccccc4c3)c2c(=O)[nH]1`, for which the MIC99 in experiment [1], in experiment [2], in experiment [3], in experiment [4], in experiment [5] and in experiment [6] was above 500 µM each time. The MIC99 in experiment [7] is above 500 µM.

`CC(C)c1ccc(Cn2cnc3c(=O)[nH]c(N4CCOCC4)nc32)cc1`: the MIC99 was 125 µM (≈ 44.2 µg/mL) in experiment [1]; above 250 µM in experiment [2]; above 250 µM in experiment [3]; above 250 µM in experiment [4]; above 250 µM in experiment [5]; above 250 µM in experiment [6]. Also, the MIC99 in experiment [7] is above 250 µM.

For the compound `O=c1[nH]c(N2CCOCC2)nc2ncn(Cc3cccc4ccccc34)c12`, the MIC99 in experiment [1], in experiment [2], in experiment [3], in experiment [4], in experiment [5] and in experiment [6] was above 500 µM throughout. Further, the MIC99 in experiment [7] was above 500 µM.

Consider `Cn1c(N2CCOCC2)nc2ncn(Cc3ccc4ccccc4c3)c2c1=O`, for which the MIC99 is 32 µM (≈ 12 µg/mL) in experiment [1]; 64 µM (≈ 24 µg/mL) in experiment [2]; above 500 µM in experiment [3]; above 500 µM in experiment [4]; above 500 µM in experiment [6]; above 500 µM in experiment [7].

Consider `COc1ccc(Cn2cnc3nc(N4CCOCC4)[nH]c(=O)c32)cc1`, for which the MIC99 in experiment [1] was 32 µM (≈ 10.9 µg/mL); in experiment [2], 64 µM (≈ 21.8 µg/mL); in experiment [3], above 500 µM; in experiment [4] it was above 500 µM; in experiment [6], above 500 µM; in experiment [7] it was above 500 µM.

Take `O=c1[nH]c(NC2CCC2)nc2ncn(Cc3ccc4ccccc4c3)c12`: the MIC99 in experiment [1], in experiment [2], in experiment [3], in experiment [4], in experiment [5] and in experiment [6] was above 500 µM each time. In addition, in experiment [7], the MIC99 is above 500 µM.

Consider `O=c1[nH]c(N2CCOCC2)nc2c1ncn2Cc1ccccc1`, for which the MIC99 in experiment [1], in experiment [2], in experiment [3], in experiment [4], in experiment [5] and in experiment [6] was above 500 µM each time. Also, the MIC99 in experiment [7] is above 500 µM.

Turning to `O=c1[nH]c(N2CCOCC2)nc2ccn(Cc3ccc4ccccc4c3)c12`, the MIC99 in experiment [1], in experiment [2], in experiment [3], in experiment [4], in experiment [5] and in experiment [6] was above 500 µM each time. In experiment [7], the MIC99 was above 500 µM.

With `O=c1[nH]c(N2CCOCC2)nc2ncn(-c3cccc4c3sc3ccccc34)c12`, the MIC99 in experiment [1], in experiment [2], in experiment [3], in experiment [4], in experiment [5] and in experiment [6] was above 250 µM in each case. For the same compound, the MIC99 in experiment [7] is above 250 µM.

For the compound `c1ccc2cc(Cn3cnc4nc(N5CCOCC5)nc(NCc5ccncc5)c43)ccc2c1`, the MIC99 turned out to be 8 µM (≈ 3.61 µg/mL) in experiment [1]; 8 µM (≈ 3.61 µg/mL) in experiment [2]; 250 µM (≈ 113 µg/mL) in experiment [3]; 500 µM (≈ 226 µg/mL) in experiment [4]; 64 µM (≈ 28.9 µg/mL) in experiment [5]; 64 µM (≈ 28.9 µg/mL) in experiment [6]. Also, the MIC99 in experiment [7] came out at 64 µM (≈ 28.9 µg/mL).

In the case of `O=c1[nH]c(N2CCOCC2)nc2c1ncn2Cc1ccc(Cl)c(Cl)c1`, the MIC99 in experiment [1], in experiment [2], in experiment [3], in experiment [4], in experiment [5] and in experiment [6] was above 250 µM in each case. Also, the MIC99 in experiment [7] was above 250 µM.

With `O=c1[nH]c(N2CCOCC2)nc2ncn(-c3ccsc3)c12`, the MIC99 in experiment [1], in experiment [2], in experiment [3], in experiment [4], in experiment [5] and in experiment [6] was above 500 µM throughout.
